In ChEMBL document CHEMBL1938356, “Structure-activity relationship of salicylic acid derivatives on inhibition of TNF-α dependent NFκB activity: Implication on anti-inflammatory effect of N-(5-chlorosalicyloyl)phenethylamine against experimental colitis” (Eur J Med Chem, 2012) one finds inhibition, IC50 and Activity data, which are given here for 21 compounds.

Activity calls are given as the source filed them. The rule behind the calls is not given here.

Test [1] has as its system HCT-116. Put plainly: Inhibition of TNF-alpha-induced NF-kappaB activation in human HCT116 cells at 1 mM after 6 hrs by luciferase reporter gene assay. The format is cell-based. The procedure, abridged:
(§1)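 HCT116 cells at 50-60% confluence were cotransfected (Fugene) with an NFκB-dependent firefly luciferase plasmid and CMV Renilla plasmid (4 ng). After 24 h, cells received TNF-α (1 ng/ml) plus compound for 6 h, then were lysed. Dual-luciferase read-out, firefly normalized to Renilla. IC50 came from varied concentrations.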

Test [2] is described as follows: (§2) Inhibition of TNF-alpha-induced NF-kappaB activation in human HCT116 cells after 6 hrs by luciferase reporter gene assay. In kind it is cell-based. The settings on record: HCT-116, 6 h. The procedure, abridged: as §1
The subject of test [3] is RAW264.7. Briefly: Inhibition of NF-kappaB-mediated iNOS protein expression in LPS-stimulated mouse RAW264.7 cells at 0.5 to 2 mM by Western blot analysis. The format is cell-based. The procedure, abridged: (§3)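 RAW264.7 cells in DMEM with 10% FBS were pretreated with a range of drug concentrations and stimulated with LPS. iNOS was immunoblotted in whole-cell lysates (30-40 µg), α-tubulin served as loading control, in duplicate.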

Test [4] has as its system HCT-116. The description is as §2. In kind it is cell-based. The procedure, abridged:
as §1

Test [5] concerns RAW264.7. Put plainly: Inhibition of NF-kappaB-mediated iNOS protein expression in LPS-stimulated mouse RAW264.7 cells at 0.25 mM by Western blot analysis. The format is cell-based. The procedure, abridged: (§4)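 RAW264.7 cells grown in DMEM with 10% FBS were pretreated 1 h with drug, then stimulated with LPS (1 ng/ml) for 6 h. iNOS was immunoblotted in whole-cell lysates (30-40 µg) with a polyclonal antibody, α-tubulin served as loading control, in duplicate.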

Test [6] deals with RAW264.7. The following applies: Mus musculus, 2 to 4 mM.
In test [7] the test system is RAW264.7. The following applies: Mus musculus, 5 mM.
The subject of test [8] is Rattus norvegicus. Briefly: Antiinflammatory activity against trinitrobenzenesulfonic acid-induced colitis in rat assessed as decrease in myeloperoxidase activity at 30 mM administered rectally QD for 6 days. In kind it is functional, organism-based. The procedure, abridged:
(§5)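 TNBS colitis in rats: after a 24 h fast with free access to water and light ether anaesthesia, TNBS (15 mg/0.3 ml/rat in 50% aqueous ethanol) was instilled through a rectal cannula whose tip sat 8 cm proximal to the anus. From day 3, drug in PBS (500 µL; 100 or 300 µM, or sodium 5-aminosalicylate 30 mM) was given rectally once daily for 6 days, then rats were sacrificed.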

Test [9] concerns Rattus norvegicus. Put plainly: Antiinflammatory activity against trinitrobenzenesulfonic acid-induced colitis in rat assessed as decrease in CINC2 protein expression at 30 mM administered rectally QD for 6 days. The format is functional, organism-based.
Test [10] relates to Rattus norvegicus. Briefly: Antiinflammatory activity against trinitrobenzenesulfonic acid-induced colitis in rat assessed as healing of damaged colon at 30 mM administered rectally QD for 6 days. In kind it is functional, organism-based. The procedure, abridged: as §5
Test [11] has as its system Rattus norvegicus. Put plainly: Antiinflammatory activity against trinitrobenzenesulfonic acid-induced colitis in rat assessed as decrease in COX2 protein at 30 mM administered rectally QD for 6 days. The format is functional, organism-based. The procedure, abridged:
as §5

Test [12] has as its system RAW264.7. Briefly: Inhibition of NF-kappaB-mediated iNOS protein expression in LPS-stimulated mouse RAW264.7 cells at 0.1 mM by Western blot analysis. In kind it is cell-based. The procedure, abridged:
as §4
A general note: A western blot detects proteins with antibodies after separation by electrophoresis.

The test system of test [13] is Rattus norvegicus. Put plainly: Antiinflammatory activity against trinitrobenzenesulfonic acid-induced colitis in rat assessed as decrease in myeloperoxidase activity at 100 uM administered rectally QD for 6 days. The format is functional. Also on record: scale not given: the % may be the effect or the level left. The procedure, abridged: as §5
Test [14] relates to Rattus norvegicus. Briefly: Antiinflammatory activity against trinitrobenzenesulfonic acid-induced colitis in rat assessed as decrease in COX2 protein at 300 uM administered rectally QD for 6 days. In kind it is functional, organism-based. The procedure, abridged:
as §5

Test [15] concerns Rattus norvegicus. Briefly: Antiinflammatory activity against trinitrobenzenesulfonic acid-induced colitis in rat assessed as healing of damaged colon administered rectally QD for 6 days. The format is functional, organism-based. The procedure, abridged:
as §5

The subject of test [16] is Rattus norvegicus. Put plainly: Antiinflammatory activity against trinitrobenzenesulfonic acid-induced colitis in rat assessed as decrease in COX2 protein administered rectally QD for 6 days. The format is functional, organism-based. The procedure, abridged:
as §5

Test [17] has as its system Rattus norvegicus. Briefly: Antiinflammatory activity against trinitrobenzenesulfonic acid-induced colitis in rat assessed as decrease in CINC-3 protein at 300 uM administered rectally QD for 6 days. The format is functional, organism-based. The procedure, abridged:
as §5

Test [18] deals with Rattus norvegicus. Put plainly: Antiinflammatory activity against trinitrobenzenesulfonic acid-induced colitis in rat assessed as decrease in CINC2 protein expression administered rectally QD for 6 days. In kind it is functional, organism-based.
Test [19] concerns Rattus norvegicus. Briefly: Antiinflammatory activity against trinitrobenzenesulfonic acid-induced colitis in rat assessed as healing of damaged colon at 300 uM administered rectally QD for 6 days. The format is functional, organism-based. The procedure, abridged:
as §5

Test [20] deals with Rattus norvegicus. Put plainly: Antiinflammatory activity against trinitrobenzenesulfonic acid-induced colitis in rat assessed as decrease in myeloperoxidase activity at 300 uM administered rectally QD for 6 days. The format is functional. On the set-up: scale not given: the % may be the effect or the level left. The procedure, abridged: as §5
Test [21] deals with RAW264.7. Briefly: Inhibition of NF-kappaB-mediated iNOS protein expression in LPS-stimulated mouse RAW264.7 cells at 1 to 4 mM by Western blot analysis. The format is cell-based. The procedure, abridged: as §3

As to `O=C(O)c1cc(-c2ccc(F)cc2F)ccc1O`, the inhibition result with HCT-116 [1] was “Active”.
By IC50 is commonly meant the concentration that inhibits the measured activity by half. As for `O=C(c1cc(Cl)ccc1O)N1CCNCC1`, in test [2], the IC50 is > 250 µM.
Turning to `O=C(NCc1ccccc1)c1cc(Cl)ccc1O`, the IC50 in test [2] was found to be 105 µM.
On the same count and under the same terms, to `O=C(c1cc(Cl)ccc1O)N1CCCCC1` belongs > 250 µM.
`NC(=O)c1cc(Cl)ccc1O`: the inhibition entry with RAW264.7 [3] is “Active”.
`CCCCCCNC(=O)c1cc(Cl)ccc1O` registered a 50% inhibitory concentration (IC50) in test [2] of 95 µM.
Consider `O=C(NCCc1ccc(O)cc1)c1cc(Cl)ccc1O`, for which the inhibition entry in the test on HCT-116 [4] is “Dose-dependent effect”. In [2], the midpoint of inhibition, the IC50, lay at 91 µM. Moreover, the inhibition result in the test with RAW264.7 [5] was “Active”.
Consider `O=C(O)c1ccccc1O`, for which the inhibition entry with RAW264.7 [6], in the test with HCT-116 [1] and in the test with RAW264.7 [7] was “Active” in each case.
For the compound `COC(=O)c1ccccc1O`, the inhibition entry with HCT-116 [1] was “Active”.
Consider `CNC(=O)c1cc(Cl)ccc1O`, for which the IC50 in [2] was > 250 µM.
On the same count and under the same terms, to `O=C(c1cc(Cl)ccc1O)N1CCOCC1` belongs > 250 µM; to `CN(C)C(=O)c1cc(Cl)ccc1O`, > 250 µM.
`Nc1ccc(O)c(C(=O)O)c1`: the result in the test on Rattus norvegicus [8], in the test on Rattus norvegicus [9], in the test with Rattus norvegicus [10] and in the test on Rattus norvegicus [11] was Active. Besides, the inhibition result in the test with HCT-116 [1] is “Active”.
Regarding `O=C(NCCCc1ccccc1)c1cc(Cl)ccc1O`, the inhibition result with HCT-116 [4] is “Dose-dependent effect”. Moreover, the midpoint of inhibition in [2], the IC50, lay at 17 µM. Moreover, the inhibition result in the test with RAW264.7 [12] is “Active”.
As for `O=C(NCCc1ccccc1)c1cc(Cl)ccc1O`, in the test with HCT-116 [4], the inhibition result was “Dose-dependent effect”. In test [2], this compound returned an IC50 of 15 µM. The Activity in the test with Rattus norvegicus [13] was 60%; in the test with Rattus norvegicus [15], “Dose-dependent effect”; in the test with Rattus norvegicus [16] it was “Dose-dependent effect”; in the test with Rattus norvegicus [18], “Dose-dependent effect”; with Rattus norvegicus [20], 35%. The inhibition result with RAW264.7 [12] is “Active”. Further, the result with Rattus norvegicus [14], with Rattus norvegicus [17] and in the test with Rattus norvegicus [19] was Active.
As to `O=C(O)c1cc(Cl)ccc1O`, the inhibition result in the test on RAW264.7 [21] and in the test on HCT-116 [1] was “Active” in each case.
In the case of `CN1CCN(C(=O)c2cc(Cl)ccc2O)CC1`, the concentration for half-maximal inhibition (IC50) in test [2] is > 250 µM.
On to `NC(=O)c1ccccc1O`, for which the inhibition result in the test on RAW264.7 [21] and in the test with HCT-116 [1] was “Active” each time.
As for `CC(=O)Oc1ccccc1C(=O)O`, the inhibition entry in the test with HCT-116 [1] was “Active”.
Consider `O=C(c1cc(Cl)ccc1O)N1CCN(c2ccccc2)CC1`, for which the IC50 in [2] is > 250 µM.
Take `O=C(O)c1cc([N+](=O)[O-])ccc1O`: in the test on HCT-116 [1], the inhibition result is “Active”.
